Data as given in ChEMBL document CHEMBL1125052, “Synthesis and in vitro LTD4 antagonist activity of bicyclic and monocyclic cyclopentylurethane and cyclopentylacetamide N-arylsulfonyl amides” (J Med Chem, 1990).

Key:
[1] = target: T1, Cysteinyl leukotriene receptor 1 (Cavia porcellus) (UniProt Q2NNR5); test: Negative logarithm of molar dissociation constant on guinea pig trachea at Cysteinyl leukotriene D4 receptor, when LTE4 is used as agonist; assay type: functional
T1 sequence (whole entry): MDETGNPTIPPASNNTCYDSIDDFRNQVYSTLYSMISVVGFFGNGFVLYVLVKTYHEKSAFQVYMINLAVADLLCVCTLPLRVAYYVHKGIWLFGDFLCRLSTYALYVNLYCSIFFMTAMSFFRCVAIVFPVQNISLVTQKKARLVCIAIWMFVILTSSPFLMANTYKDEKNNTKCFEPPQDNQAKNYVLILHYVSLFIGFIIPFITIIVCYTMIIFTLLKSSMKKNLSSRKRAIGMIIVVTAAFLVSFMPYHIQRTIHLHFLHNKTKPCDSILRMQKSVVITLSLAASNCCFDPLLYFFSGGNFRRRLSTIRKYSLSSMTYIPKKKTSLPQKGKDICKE
How it was run: (§1)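 Guinea pig tracheal spirals, each trachea split into two sections for paired experiments, in 10-mL baths of modified Krebs' buffer at 37 °C gassed with 95% O2/5% CO2. Resting tension was 2 g, with 60 min stabilization. Responses were expressed relative to carbachol (30 μM). Test compound was preincubated 30 min before cumulative LTE4 log-increment curves; paired controls received vehicle. EC50 was obtained by linear regression and KB = [antagonist]/(dose ratio − 1).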

[2] = Partition coefficient (logP); assay type: physicochemical; conditions: octanol/water
[3] = target: T1, Cysteinyl leukotriene receptor 1 (Cavia porcellus); test: Negative logarithm of molar dissociation constant on guinea pig trachea at LTD4 receptor, when LTE4 is used as agonist; assay type: functional; how it was run: as §1
[4] = Antagonist activity was determined; assay type: functional; how it was run: as §1

Row | pKB [1] | SMILES | also measured
1 | 9.25 | COc1cc(C(=O)NS(=O)(=O)c2ccccc2C)ccc1Cc1csc2ccc(NC(=O)CC3CCCC3)cc12 | –
2 | 9.22 | COc1cc(C(=O)NS(=O)(=O)c2ccccc2)ccc1Cn1cnc2ccc(NC(=O)CC3CCCC3)cc21 | –
3 | – | Cn1ccc2ccccc21 | logP [2]: 2.72
4 | – | COc1cc(C(=O)NS(=O)(=O)c2ccccc2C)ccc1CN1CCOc2ccc(NC(=O)CC3CCCC3)cc21 | pKB [3]: 9.68
5 | – | c1ccc2[nH]nnc2c1 [BENZOTRIAZOLE] | logP [2]: 1.34
6 | 7.14 | COc1cc(C(=O)NS(=O)(=O)c2ccccc2)ccc1COc1cccc(NC(=O)OC2CCCC2)c1 | –
7 | – | c1ccc2sccc2c1 [BENZOTHIOPHENE] | logP [2]: 3.09
8 | 9.31 | COc1cc(C(=O)NS(=O)(=O)c2ccccc2)ccc1Cc1csc2ccc(NC(=O)OC3CCCC3)cc12 | –
9 | 9.07 | CNc1ccc(NC(=O)OC2CCCC2)cc1C(=O)Cc1ccc(C(=O)NS(=O)(=O)c2ccccc2C)cc1OC | –
10 | – | COc1cc(C(=O)NS(=O)(=O)c2ccccc2)ccc1Cn1ncc2ccc(NC(=O)OC3CCCC3)cc21 [ICI-198615] | pA2 [4]: 10.1
11 | 9.6 | COc1cc(C(=O)NS(=O)(=O)c2ccccc2Cl)ccc1Cc1csc2ccc(NC(=O)CC3CCCC3)cc12 | –
12 | – | c1ccc2[nH]cnc2c1 [BENZIMIDAZOLE] | logP [2]: 1.2
13 | 9.02 | COc1cc(C(=O)NS(=O)(=O)c2ccccc2)ccc1CN1CCOc2ccc(NC(=O)OC3CCCC3)cc21 | –
14 | 9.2 | COc1cc(C(=O)NS(=O)(=O)c2ccccc2)ccc1Cn1cnc2ccc(NC(=O)OC3CCCC3)cc21 | –
15 | 9.11 | COc1cc(C(=O)NS(=O)(=O)c2ccccc2)ccc1CN1CCc2ccc(NC(=O)CC3CCCC3)cc21 | –
16 | 9.1 | COc1cc(C(=O)NS(=O)(=O)c2ccccc2)ccc1CN1CCOc2ccc(NC(=O)CC3CCCC3)cc21 | –
17 | – | c1ccc2[nH]ncc2c1 [INDAZOLE] | logP [2]: 1.82
18 | – | COc1cc(C(=O)NS(=O)(=O)c2ccccc2)ccc1Cc1nn(C)c2ccc(NC(=O)OC3CCCC3)cc12 | pKB [3]: 10.3
19 | 9.86 | COc1cc(C(=O)NS(=O)(=O)c2ccccc2)ccc1Cn1nnc2ccc(NC(=O)CC3CCCC3)cc21 | –
